Reference: ChEMBL document CHEMBL3286205, “Optimization of diaryl amine derivatives as kinesin spindle protein inhibitors” (Bioorg Med Chem, 2014)
≈ marks a conversion by molar mass, not a printed value.

How the values were obtained:
[1] = Thermodynamic solubility of the compound in 50% EtOH/1/15 M phosphate buffer at pH 7.4 after 48 hrs by HPLC analysis; format: physicochemical; conditions: read-out: Therm_solubility
Outline: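 Solid compound in 0.5 mL of 1/15 M phosphate buffer (pH 7.4) plus 0.5 mL EtOH was shaken 48 h at 25 °C and filtered. m-Cresol internal standard was added (0.05 mg/mL final), the sample diluted in DMF and analysed by HPLC-UV at 254 nm. Concentration came from the peak-area ratio against a calibration curve, corrected for dilution.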

[2] = Thermodynamic solubility of the compound in 1/15 M phosphate buffer at pH 7.4 after 48 hrs by HPLC analysis; format: physicochemical; conditions: read-out: Therm_solubility
Outline: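 Solid compound in 1.0 mL of 1/15 M phosphate buffer (pH 7.4) was shaken 48 h at 25 °C and filtered. m-Cresol internal standard was added (0.05 mg/mL final), the sample diluted in DMF and run on HPLC with UV at 254 nm. Concentration came from the sample/standard peak-area ratio against a calibration curve, corrected for dilution.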

[3] = biological target: T1, Kinesin-like protein KIF11 (Homo sapiens, UniProt P52732); test: Inhibition of C-terminal His-tagged KSP ATPase motor domain (unknown origin) expressed in bacteria incubated for 30 mins prior to ATP addition measured after 15 mins by luminescence assay
T1 sequence (P52732 whole entry): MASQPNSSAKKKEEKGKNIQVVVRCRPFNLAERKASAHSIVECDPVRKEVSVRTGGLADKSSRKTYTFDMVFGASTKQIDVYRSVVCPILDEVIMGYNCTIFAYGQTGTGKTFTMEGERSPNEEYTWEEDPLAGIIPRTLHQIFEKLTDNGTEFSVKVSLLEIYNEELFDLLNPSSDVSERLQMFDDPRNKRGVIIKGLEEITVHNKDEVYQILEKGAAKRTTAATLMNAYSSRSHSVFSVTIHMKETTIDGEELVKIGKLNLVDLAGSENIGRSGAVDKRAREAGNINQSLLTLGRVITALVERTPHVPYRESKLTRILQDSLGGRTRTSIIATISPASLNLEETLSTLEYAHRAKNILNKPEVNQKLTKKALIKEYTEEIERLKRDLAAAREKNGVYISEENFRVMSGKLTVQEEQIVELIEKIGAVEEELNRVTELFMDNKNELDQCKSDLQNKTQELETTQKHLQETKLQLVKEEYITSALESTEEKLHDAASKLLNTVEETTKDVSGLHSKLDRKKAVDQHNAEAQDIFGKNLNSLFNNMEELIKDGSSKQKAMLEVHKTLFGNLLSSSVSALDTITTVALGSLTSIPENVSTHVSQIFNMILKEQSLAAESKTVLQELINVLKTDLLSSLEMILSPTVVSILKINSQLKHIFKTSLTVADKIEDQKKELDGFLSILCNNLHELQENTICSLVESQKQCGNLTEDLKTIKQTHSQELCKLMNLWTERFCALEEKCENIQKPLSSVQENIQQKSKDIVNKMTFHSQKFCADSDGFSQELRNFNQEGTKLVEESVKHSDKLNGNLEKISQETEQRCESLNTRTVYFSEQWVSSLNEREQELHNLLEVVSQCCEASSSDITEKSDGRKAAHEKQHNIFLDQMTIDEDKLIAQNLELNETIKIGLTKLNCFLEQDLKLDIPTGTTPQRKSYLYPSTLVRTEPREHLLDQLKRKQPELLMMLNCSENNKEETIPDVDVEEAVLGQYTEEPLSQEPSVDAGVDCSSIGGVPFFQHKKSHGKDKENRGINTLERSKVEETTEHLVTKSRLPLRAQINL

[4] = Retention time of the compound by HPLC analysis; format: physicochemical
Outline: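 Reverse-phase C18 HPLC (4.6 × 250 mm), eluted with a linear 30–70% MeCN gradient over 40 min in 0.1% TFA.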

[5] = system: A549; test: Antiproliferative activity against human A549 cells assessed as growth inhibition after 72 hrs by MTS assay; format: functional, cell-based; conditions: A549, 72 h
Outline: (§1)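 Media with 10% FBS at 37 °C, 5% CO2: A549 in DMEM (500 cells/well), HCT-116 in McCoy's 5A and MCF-7 in EMEM (5000 cells/well each). Cells settled 6 h, then got graded compound concentrations (0.1% final DMSO) for 72 h. After washing into phenol-red-free medium (1 h), MTS was added for 40 min and A490 read. IC50 came from mean inhibition rates of ≥3 experiments.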

[6] = system: HCT-116; test: Antiproliferative activity against human HCT116 cells assessed as growth inhibition after 72 hrs by MTS assay; format: functional, cell-based; conditions: HCT-116, 72 h; outline: as §1
[7] = system: MCF7; test: Antiproliferative activity against human MCF7 cells assessed as growth inhibition after 72 hrs by MTS assay; format: functional, cell-based; conditions: MCF7, 72 h; outline: as §1

Row | SMILES | IC50 [3] [nM] | further results
1 | FC(F)(F)c1ccc2c(c1)[nH]c1ccccc12 | – | solubility thermodynamic at 48 h [1]: 424 µg/mL (≈ 1800 µM); solubility thermodynamic at 48 h [2]: < 1 µg/mL
2 | FC(F)(F)c1ccc2c(c1)[nH]c1cnccc12 | – | solubility thermodynamic at 48 h [1]: 472 µg/mL (≈ 2000 µM); solubility thermodynamic at 48 h [2]: < 1 µg/mL
3 | FC(F)(F)c1ccc2c(c1)[nH]c1ccncc12 | – | solubility thermodynamic at 48 h [1]: 1760 µg/mL (≈ 7450 µM); solubility thermodynamic at 48 h [2]: 3.16 µg/mL (≈ 13.4 µM)
4 | FC(F)(F)c1cccc(Nc2cccnc2)c1 | 7000 | solubility thermodynamic at 48 h [1]: 14300 µg/mL (≈ 60000 µM); solubility thermodynamic at 48 h [2]: 10.8 µg/mL (≈ 45.3 µM)
5 | FC(F)(F)c1cccc(Nc2ccncc2)c1 | > 6300 | solubility thermodynamic at 48 h [1]: 24000 µg/mL (≈ 101000 µM); solubility thermodynamic at 48 h [2]: 264 µg/mL (≈ 1110 µM)
6 | Nc1ccc2c(c1)[nH]c1cc(C(F)(F)F)ccc12 | 270 | –
7 | CC(=O)Nc1ccc2c(c1)[nH]c1cc(C(F)(F)F)ccc12 | 85 | –
8 | O=[N+]([O-])c1ccc2[nH]c3cc(C(F)(F)F)ccc3c2c1 | 43 | –
9 | Nc1ccc2[nH]c3cc(C(F)(F)F)ccc3c2c1 | 550 | –
10 | O=[N+]([O-])c1cccc(Nc2cccc(C(F)(F)F)c2)c1 | > 6300 | –
11 | Nc1cccc(Nc2cccc(C(F)(F)F)c2)c1 | > 6300 | –
12 | NC(=O)Nc1cccc(Nc2cccc(C(F)(F)F)c2)c1 | > 6300 | –
13 | O=[N+]([O-])c1ccc(Nc2cccc(C(F)(F)F)c2)cc1 | 3200 | –
14 | Nc1ccc(Nc2cccc(C(F)(F)F)c2)cc1 | > 6300 | –
15 | NC(=O)Nc1ccc(Nc2cccc(C(F)(F)F)c2)cc1 | 390 | –
16 | O=C1CCc2cc(Nc3ccccc3)ccc2N1 | > 6300 | –
17 | CC(C)c1cccc(Nc2ccc3c(c2)CCC(=O)N3)c1 | 430 | –
18 | O=C1CCc2cc(Nc3cccc(-c4ccccc4)c3)ccc2N1 | > 6300 | –
19 | O=C1CCc2cc(Nc3cccc(Oc4ccccc4)c3)ccc2N1 | > 6300 | –
20 | O=C1CCc2cc(Nc3cccc([N+](=O)[O-])c3)ccc2N1 | 440 | –
21 | COC(=O)c1cccc(Nc2ccc3c(c2)CCC(=O)N3)c1 | > 6300 | –
22 | O=c1[nH]c2ccc(Nc3cccc(C(F)(F)F)c3)cc2o1 | > 6300 | –

Continued, in another order:

Row | IC50 [3] [nM] | SMILES | further results
23 | 45 | O=C1CCc2cc(Nc3cccc(C(F)(F)F)c3)ccc2N1 | solubility thermodynamic at 48 h [1]: 1800 µg/mL (≈ 5880 µM); solubility thermodynamic at 48 h [2]: < 1 µg/mL; Retention_time [4]: 24.4 min; IC50 [5]: 4.2 µM; IC50 [6]: 8.9 µM; IC50 [7]: 11 µM
24 | 2000 | O=C1CCc2cc(Oc3cccc(C(F)(F)F)c3)ccc2N1 | –
25 | > 6300 | O=C1CCc2cc(Sc3cccc(C(F)(F)F)c3)ccc2N1 | –
26 | 330 | O=C1CCc2cc(Nc3ccc(C(F)(F)F)cc3)ccc2N1 | –
27 | > 6300 | O=C1CCc2cc(Oc3ccc(C(F)(F)F)cc3)ccc2N1 | –
28 | > 6300 | O=C1CCc2cc(Sc3ccc(C(F)(F)F)cc3)ccc2N1 | –
29 | > 6300 | O=C1CCc2cc(Nc3ccccc3C(F)(F)F)ccc2N1 | –
30 | 810 | CCc1cccc(Nc2ccc3c(c2)CCC(=O)N3)c1 | –
31 | 160 | CC(C)(C)c1cccc(Nc2ccc3c(c2)CCC(=O)N3)c1 | –
32 | > 6300 | O=C1CCc2cc(Nc3cc(C(F)(F)F)cc(C(F)(F)F)c3)ccc2N1 | –
33 | > 6300 | COc1cccc(Nc2ccc3c(c2)CCC(=O)N3)c1 | –
34 | 1200 | O=C1CCc2cc(Nc3cccc(OC(F)(F)F)c3)ccc2N1 | –
35 | > 6300 | O=C1CCc2cc(Nc3cccc(O)c3)ccc2N1 | –
36 | > 6300 | Nc1cccc(Nc2ccc3c(c2)CCC(=O)N3)c1 | –
37 | > 6300 | O=C1CCc2cc(Nc3cccc(C(=O)O)c3)ccc2N1 | –
38 | 68 | O=C1CCc2cc(Nc3cc(C(F)(F)F)ccn3)ccc2N1 | solubility thermodynamic at 48 h [1]: 3510 µg/mL (≈ 11400 µM); solubility thermodynamic at 48 h [2]: 6.12 µg/mL (≈ 19.9 µM); Retention_time [4]: 7 min; IC50 [5]: 2.5 µM; IC50 [6]: 4.4 µM; IC50 [7]: 8 µM

Row | IC50 [3] [nM] | SMILES | further results
39 | > 6300 | O=C1CCc2ccc(Nc3cccc(C(F)(F)F)c3)cc2N1 | –
40 | > 6300 | O=C1COc2ccc(Nc3cccc(C(F)(F)F)c3)cc2N1 | –
41 | 4600 | O=c1ccc2ccc(Nc3cccc(C(F)(F)F)c3)cc2[nH]1 | –
42 | > 6300 | O=C1CCc2c(cccc2Nc2cccc(C(F)(F)F)c2)N1 | –
43 | 3600 | O=C1Cc2cc(Nc3cccc(C(F)(F)F)c3)ccc2N1 | –
44 | 810 | O=c1[nH]c2ccc(Nc3cccc(C(F)(F)F)c3)cc2s1 | –
45 | 290 | O=C1COc2cc(Nc3cccc(C(F)(F)F)c3)ccc2N1 | –
46 | 51 | O=C1CSc2cc(Nc3cccc(C(F)(F)F)c3)ccc2N1 | solubility thermodynamic at 48 h [1]: 1700 µg/mL (≈ 5240 µM); solubility thermodynamic at 48 h [2]: < 1 µg/mL; Retention_time [4]: 28.2 min; IC50 [5]: 4.1 µM; IC50 [6]: 6.8 µM; IC50 [7]: 6.5 µM
47 | > 6300 | CN1C(=O)CCc2cc(Nc3cccc(C(F)(F)F)c3)ccc21 | –
48 | 190 | FC(F)(F)c1cccc(Nc2ccc3c(c2)CCC(=S)N3)c1 | –
49 | 50 | O=C1CCCc2cc(Nc3cccc(C(F)(F)F)c3)ccc2N1 | solubility thermodynamic at 48 h [1]: 7390 µg/mL (≈ 23100 µM); solubility thermodynamic at 48 h [2]: < 1 µg/mL; Retention_time [4]: 27 min; IC50 [5]: 4.5 µM; IC50 [6]: 5.7 µM; IC50 [7]: 3.9 µM
50 | 430 | O=C1CCc2cc(Nc3cccc(C(F)(F)F)c3)cc(F)c2N1 | –
51 | 920 | O=C1CCc2cc(Nc3cccc(C(F)(F)F)c3)c(F)cc2N1 | –
52 | 35 | O=C1CSc2cc(Nc3cc(C(F)(F)F)ccn3)ccc2N1 | solubility thermodynamic at 48 h [1]: 669 µg/mL (≈ 2060 µM); solubility thermodynamic at 48 h [2]: 1.11 µg/mL (≈ 3.41 µM); Retention_time [4]: 13.8 min; IC50 [5]: 1.5 µM; IC50 [6]: 2.6 µM; IC50 [7]: 2.8 µM
53 | 50 | O=C1CCCc2cc(Nc3cc(C(F)(F)F)ccn3)ccc2N1 | solubility thermodynamic at 48 h [1]: 4820 µg/mL (≈ 15000 µM); solubility thermodynamic at 48 h [2]: 8.07 µg/mL (≈ 25.1 µM); Retention_time [4]: 10.8 min; IC50 [5]: 5 µM; IC50 [6]: 6.5 µM; IC50 [7]: 9.1 µM
